Assay results: ChEMBL document CHEMBL4513216, “Probing the Open Global Health Chemical Diversity Library for Multistage-Active Starting Points for Next-Generation Antimalarials” (ACS Infect Dis, 2020)

Assay: Toxicity liver stage against HepG2, at 10uM
Format: cell-based
Design: test concentration 10 uM, cell line HepG2-A16-CD81EGFP
Conditions: human, HepG2-A16-CD81EGFP cells; read-out: INHIBITION
Summary of the method: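 Uninfected HepG2-A16-CD81EGFP cells, 3 × 10^3 per well, 1536-well, plated on prespotted compound at 10 μM final, parasite-free screening media added to match infected plates; puromycin 10 μM positive, DMSO 0.5% negative; run in parallel with 48 h PbLuc assay at 37 °C, 5% CO2; viability by CellTiter-Glo luminescence, normalized to controls.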

Structure (SMILES)	cytotoxicity at 10 µM [%]
CCOC(=O)C1CCCCN1Cc1c[nH]nc1-c1ccc(F)cc1F (stereo not given)	-0.545
Cc1ccn(CCC(=O)NCc2ccc(C)o2)n1	-2.96
CN1CCCC1CCNC(=O)Nc1ccccc1 (stereo not given)	0.238
COC(=O)CC(c1cccs1)c1oc(C)cc(=O)c1O (stereo not given)	2.99
Cc1ccccc1OCC(=O)NCC(c1ccc(N(C)C)cc1)N(C)C (stereo not given)	-30.2
CC(C)NC(=O)Cn1cc(OCc2ccc(F)cc2)c(=O)cc1CO	4.74
COCCNC(=O)Cn1cc(OCc2ccc(F)cc2)c(=O)cc1CO	2.73
COc1cccc(CNC(=O)NC2(c3nc(C)no3)CCCCC2)c1	4.04
O=C(c1cnccn1)N1CCC(Oc2ncccc2Cl)CC1	0.566
CCN1CCNC(=O)C12CCN(S(=O)(=O)c1ccc(F)cc1)CC2	1.17
COc1ccc(C[C@H]2CN(C(=O)c3ncccn3)CC[C@@H]2OC)cc1	4.65
O=c1[nH]nc2c(S(=O)(=O)N3CCOCC3)cccn12	-1.7
CC(CC(=O)O)CC(=O)Nc1sc2c(c1C(N)=O)CCc1ccccc1-2 (stereo not given)	8.26
O=c1[nH]nc2nc(N3CCOCC3)ccn12	-5.08
COc1ccc(NC(=O)CSc2ccc3nncn3n2)c(OC)c1	3.94
COC(=O)CC(c1ccc(OC)c(OC)c1)c1oc(C)cc(=O)c1O (stereo not given)	16.8
CC1CCCN(C(=O)c2ccn(COc3ccccc3)n2)C1 (stereo not given)	9.43
CCn1nc(C)c2ncnc(N3CCCC(C)C3)c21 (stereo not given)	9.18
CCCc1nc(NCCCn2cccn2)c2c(n1)c(C)nn2CC	7.88
CCn1nc(C)c(NC(=O)c2nnn(Cc3ccccc3)c2OC)c1C	13.9
COCC(=O)N1Cc2nc3c(C)c(-c4cccs4)nn3c(O)c2C1	-4.81
CN1C[C@H](c2ccccc2)[C@H]2CN(C(=O)Cc3ccc(O)cc3)CC[C@H]21	8.14

Structure (SMILES)	cytotoxicity at 10 µM [%]
CC(=O)N1CCCC1CCc1ccnc(-c2cncnc2)c1 (stereo not given)	1.24
Nc1nc(N)c2c(n1)OC1(CCN(C(=O)CC3CCCNC3)CC1)C2 (stereo not given)	5.03
CN(Cc1ccc(F)cc1)[C@@H]1CN(S(=O)(=O)N(C)C)C[C@H]1O	-1.34
CCn1c(C)nc2cc(NC(=O)CC3CCCCO3)ccc21 (stereo not given)	5.36
O=C1NCc2ccccc2CC12CCCN(CCCc1ccccc1)C2 (stereo not given)	10.3
O=C(c1ccc(Cl)cc1)N1CCC(N2CCCCC2=O)CC1	7.3
CN(C)c1cc(C(F)(F)F)cc(-c2ccc(C(=O)O)cc2)n1	9.15
CC(=O)Nc1ccc(SCC(O)COCc2ccco2)cc1 (stereo not given)	8.45
Cc1nc(CCCC(=O)Nc2cccc(N3CCNC3=O)c2)cs1	-2.26
COCC1CCN(CCOc2ccc(C#N)cc2OC)CC1	4.11
COc1cc(CNc2nc(C3CC3)no2)cc(OC)c1OC	-0.291
Cn1c(CS(=O)(=O)Cc2cccc(Cl)c2)cc(=O)n(C)c1=O	8.17
O=S(=O)(Cc1ccccc1Cl)CC(O)CO (stereo not given)	6.44
CC(=O)N1CCCN(Cc2csc(C)n2)c2ccccc21	0.00333
CC(C)(C)C(=O)N1CCCN(c2ncnc3nc(N)ccc23)CC1	3.39
NC(=O)COc1cccc(Cn2cc(Br)cn2)c1	1.98
NC(=O)N1CCCC(C(=O)NCCOc2ccc(F)c(F)c2)C1 (stereo not given)	2.94
COc1ccc(Br)c(NC(=O)NCc2cnn(C)c2)c1	6.91
CCN(Cc1ccc2c(c1)OCO2)c1ncc(S(N)(=O)=O)s1	8.14
CC(NC(=O)CN1C=Nc2ccccc2S1(=O)=O)C1CC1 (stereo not given)	4.53
Fc1ccc(C2(NCc3noc(C4CC4)n3)CCC2)cc1	-0.304
CC(C)c1noc(CCCC(=O)Nc2cccc(F)c2)n1	7.01

Structure (SMILES)	cytotoxicity at 10 µM [%]
Cc1nc(CN2CCCN(C(=O)CC(C)n3cccc3)CC2)cs1 (stereo not given)	-6.25
CN(C)c1cc(C(=O)NC2(c3cccc(F)c3)CCOCC2)ccn1	-1.31
CCc1ccc(CC(=O)N2CCN(c3nccn3C)CC2)cc1	-0.647
CN(C(=O)CNCCn1cccn1)C1(C#N)CCCCC1	2.04
Cc1cccc(CNC2(CCO)CCOCC2)c1C	-14.9
Cc1ccc(C(=O)N(C)Cc2c(C)noc2C)c(=O)[nH]1	-8.2
CCc1noc(CC)c1CNC(=O)Nc1ccc2[nH]nnc2c1	6
O=C(NCCCO)Nc1cccc(I)c1	-6.1
Cc1cc(C)n(CCC(=O)OCC(=O)N2CCc3sccc3C2)n1	8.52
CCn1nc(C)cc1C(=O)NCc1noc(C(C)(C)C)n1	8.7
CC(C)(C)C(=O)N1CCN(Cn2nccc2-c2cccnc2)CC1	8.27
CNC(=O)Cn1cc(C#N)c(=O)c2cc(Br)ccc21	23.7
CN1CCN(C)C2(CCN(C(=O)CC(F)(F)F)CC2)C1=O	1.24
CCN1CC2(CC1=O)CN(C(=O)NC(C)C)CCN(C(=O)NC(C)C)C2	-1.73
CC(C)n1nc(CN2CCCC2=O)c2c1CN(C(=O)c1ccno1)C2	3.39
Cc1ccc(N2CC[C@H](OCC3CC3)[C@@H]2Cc2ccncc2)nn1	8.13
O=C1CC(c2ccncc2)C2(CCN(Cc3nccs3)CC2)N1 (stereo not given)	4.8
COCC(=O)N1CC[C@@H]2O[C@@H](COCc3csc(C)n3)CC[C@@H]21	3.24
Cn1c(CN2CCN(c3cccnc3)CC2)cc2ccccc21	5.33
Cc1nn(C)cc1C(C)Nc1ncnc2sccc12 (stereo not given)	14.1
Cc1nc(N(C)C)nc(NCCc2cnccn2)c1C	-1.22
Cc1c(C2c3nc[nH]c3CCN2CCOCc2ccccc2)cnn1C (stereo not given)	0.838

Structure (SMILES)	cytotoxicity at 10 µM [%]
O=C(c1ccccn1)N1CCC(c2nccn2Cc2ccncc2)CC1	1.94
CCC[C@@H]1CN(c2ncnc3sccc23)C[C@H]1NS(C)(=O)=O	-1.25
CN(CCc1cnn(C)c1)C(=O)Cn1c(=O)[nH]c2ccccc21	4.5
CN(C)C(=O)NCc1cc2n(n1)CCCN(CC1CCCNC1)C2 (stereo not given)	-4.07
CCCn1ccnc1CN1CCC(Oc2cccc(F)c2)(C(=O)O)CC1	1
Cc1nc(N(C)C)ncc1C(=O)N[C@@H]1CCc2ccccc21	5.77
CN(C)CCN(C)C[C@@H]1CN(C(=O)NC2CCCC2)C[C@@H]1CO	1.35
COCCC1CN(Cc2cn(CCC(N)=O)c3ccccc23)CCO1 (stereo not given)	-3.15
COc1cc(C)c(C)cc1S(=O)(=O)N(C)CC(=O)Nc1ccon1	2.74
O=C(c1cnc(Nc2ccccc2)nc1)N1CCS(=O)(=O)CC1	-1.01
O=C1CC(c2cccs2)c2snc(C(=O)O)c2N1 (stereo not given)	-11.1
CC(=O)N1CCC(C(=O)N(C)[C@@H]2CCC[C@@H](N3CCCC3)[C@@H]2O)CC1	-0.156
Cc1ccc(CNC(=O)Nc2nncs2)cn1	-9.12
Cc1ccc(-c2nc(CN3CCN(CCO)CC3)co2)cc1	-23.7
CC(NC(=O)NCCCn1cncn1)c1ccc2c(c1)CC(=O)N2 (stereo not given)	-8.01
CCC(=O)N1CCN(C(=O)Cn2cccn2)CC1	0.661
Cc1ccc(C(=O)N2CCC(c3n[nH]c(C4CC4)n3)CC2)cc1F	-5.5
Cc1nc(CN(C)C2CCN(CCCOc3ccccc3C)C2)no1 (stereo not given)	2.24
Cc1ncsc1CNc1cc(N2CCCC2CO)ncn1 (stereo not given)	-12.5
CCn1ccnc1CN1CCCN(C(=O)Cc2ccc(F)cc2)CC1	-15.8
CC(C)c1nc2c(n1C)CCN(CC(=O)Nc1ccnn1C(C)C)C2	-1.3
CC(C(=O)NCc1ccc(N2CCNC(=O)C2)cc1)n1cncn1 (stereo not given)	-9.21

Structure (SMILES)	cytotoxicity at 10 µM [%]
CN(Cc1ccco1)C(=O)C1CSCN1C(=O)c1cccnc1 (stereo not given)	-5.28
COc1c(CNC2CCN(C(C)(C)C)CC2)c(C(C)C)nn1C	-10.9
CCc1cnc(CN(C)C2CCN(CCc3cccs3)C2)o1 (stereo not given)	-16.8
Cc1nc2ccccc2c(=O)n1CCC(=O)N1CCSCC1	-6.13
c1cnn(CC2CN(Cc3ccc(-n4ccnc4)cc3)CCO2)c1 (stereo not given)	-3.12
CCc1noc(CN2CCCC2c2noc(C3CC3)n2)n1 (stereo not given)	-3.76
Cn1ccnc1C1(O)CCN(C(=O)CCc2ccccc2)CC1	1.37
CNC(=O)C(C)(C)N1CCC[C@H]1C(=O)NCC(C)C	1.55
COc1ccc(CN2C[C@H]3CC[C@](O)(c4ccc(C)cn4)[C@H]3C2)c(F)c1	-1.57
c1ccc(CN2C[C@H]3CCC[C@@]3(COCC3CC3)C2)nc1	1.55
c1cnc(-c2noc(C3CN(Cc4ccc5c(c4)CCO5)C3)n2)nc1	0.488
Cn1cccc1C(=O)N1CC[C@H]2[C@H]1CCN2CC1CCOCC1	-4.81
Fc1ccccc1CN1C[C@@H]2CN(Cc3cccnc3)CCO[C@@H]2C1	9.2
Cc1nn(C)c(N(C)C)c1CNC1CCc2cc(F)ccc21 (stereo not given)	-15.4
Cn1ccc(C(=O)N2C[C@@H]3CN(CC4CC4)CCO[C@@H]3C2)n1	14.9
Cn1cc(CN2CCC3(CC(=O)N(c4ccc5c(c4)OCO5)C3)C2)cn1 (stereo not given)	-4.97
Cc1ccc(-c2n[nH]cc2CNCC2CCN(CC(F)(F)F)C2)o1 (stereo not given)	6.99
O=C(CC1CC1)N1CCC2(CCCN(CCOc3ccccc3)C2)C1 (stereo not given)	-0.861
CN(C)C(=O)N[C@H]1CN(Cc2ccc3c(c2)OCO3)[C@@H]2CCCO[C@H]12	4.32
O=C1COC2(CCN(CC3CCOCC3)CC2)CN1Cc1ccccn1	-2.76
O=C([C@@H]1CSCN1)N1CCC2(CC1)CNCc1ccccc12	-2.08
C1CC(CN2C[C@@H]3CC[C@H]2CN(Cc2nnc(C4CC4)o2)C3)C1	1.19
